Laboratory results: the EternaBench riboswitch data

Legend:
MS2 coat protein [1] = experiment: apparent Kd, MS2 coat protein; higher = weaker binding; RNA-MaP array; tryptophan 2.4 mM where present
Procedure, shortened: (§1)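 Designs on Illumina sequencing-chip clusters, transcribed by stalled E. coli RNA polymerase, were exposed to SNAP-549-labelled MS2 coat protein in doubling steps from 0.7 or 1.5 nM up to 3 µM, without and then with constant ligand. The buffer held 100 mM Tris-HCl pH 7.5, 80 mM KCl, 4 mM MgCl2, BSA, DTT, yeast tRNA and Tween-20. Apparent Kd values are medians of filtered per-cluster binding-curve fits to green signal normalised to red-channel RNA signal and control-cluster median Fmax.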

MS2 coat protein [2] = experiment: apparent Kd, MS2 coat protein; higher = weaker binding; RNA-MaP array; theophylline 2 mM where present
Procedure, shortened: as §1

[3] = designed as: ON switch for tryptophan, no ligand
[4] = ligand present: tryptophan, designed as: ON switch for tryptophan
[5] = designed as: OFF switch for tryptophan, no ligand
[6] = ligand present: tryptophan, designed as: OFF switch for tryptophan
[7] = designed as: OFF switch for theophylline, no ligand
[8] = ligand present: theophylline, designed as: OFF switch for theophylline
[9] = designed as: ON switch for theophylline, no ligand
[10] = ligand present: theophylline, designed as: ON switch for theophylline

Row | Sequence | apparent Kd (MS2 coat protein [1]; [5]) | apparent Kd (MS2 coat protein [1]; [6]) | apparent Kd (MS2 coat protein [2]; [7]) | apparent Kd (MS2 coat protein [2]; [8]) | also measured
1 | UUCUACGGCGAUCUGGGUUUACCAGAUCGACGAGGACCGGUACGGCCGCCACUCGUGUUUCUUUAACAUGAGGAUCACCCAUGUA |  |  |  |  | apparent Kd (MS2 coat protein [1]; [3]): 48 nM; apparent Kd (MS2 coat protein [1]; [4]): 22.4 nM
2 | GGACUCGUCACGGCCGCCACUGCGGUGGUGUGACAUGAGGAUCACCCAUGUUGUCAUGCGGCCCUUAGGACCGGGUGUCGCUUCC | 169 nM | 198 nM |  |  | 
3 | AACAUGAGGAUCACCCAUGUCCUCGUGUACCGAGGACCGGUACGGCCGCCACUCGGUUCUCGCGAGGAUGGUCAAAGACUAUCCA |  |  |  |  | apparent Kd (MS2 coat protein [1]; [3]): 417 nM; apparent Kd (MS2 coat protein [1]; [4]): 470 nM
4 | GGGUGGUAGGCGGCCGCCACUGAUUUUUAUUUAUAGAUGACAUGAGGAUCACCCAUGUUUAUAUGCAGGACCGGGCCUGUUGUGG |  |  |  |  | apparent Kd (MS2 coat protein [1]; [3]): 15.7 nM; apparent Kd (MS2 coat protein [1]; [4]): 14.2 nM
5 | CAAUAAGUACCGGUCCUCAGAUCCUCAUGACGAGGACCGGUACGGCCGCCACUCGAAACAUGAGGAUCACCCAUGUAAUAAUAAU | 23 nM | 28.4 nM |  |  | 
6 | AGGUACGAAAACGUGGGUGAGUCGUACCAACGAGGACCGGUACGGCCGCCACUCGAAUAAACAUGAGGAUCACCCAUGUAAUAAU |  |  |  |  | apparent Kd (MS2 coat protein [1]; [3]): 42.4 nM; apparent Kd (MS2 coat protein [1]; [4]): 107 nM
7 | CCUCAUGAACAUGAGGAUCACCCAUGUACACGAGGACCGGUACGGCCGCCACUCGAAUAACCUAAAUAUAAAUAAUAAUAAUAGG | 15.8 nM | 43 nM |  |  | 
8 | AACAUACAGUUUUAGGUGGAUAUAAGGCGGCGAGGACCGGUACGGCCGCCACUCGCGUACAUGAGGAUCACCCAUGUCUGAAGCU |  |  |  |  | apparent Kd (MS2 coat protein [1]; [3]): 60.3 nM; apparent Kd (MS2 coat protein [1]; [4]): 46.5 nM
9 | AUAAAUGGGUUAAUUAGUUUUAGGUCCAGUCGAGGACCGGUACGGCCGCCACUCGUCCCAAGUUACAUGAGGAUCACCCAUGUUA | 46.6 nM | 67.5 nM |  |  | 
10 | GCUGCAGCUACGGCCGCCACUGUUACGUGAGACAUGAGGAUCACCCAUGUUGAUGUUUUACAGAAUAGGACCGGGUAGUUGUAGU | 9.07 nM | 10.2 nM |  |  | 
11 | UAAUAAGUACCGGUCCUCAGAUCCUCAUGUCGAGGACCGGUACGGCCGCCACUCGAAACAUGAGGAUCACCCAUGUAAUAAUAAU | 39.5 nM | 31.5 nM |  |  | 
12 | AAUUCAAUUUUCUUGAUGUAUUAUAUAUUUCGAGGACCGGUACGGCCGCCACUCGUUAAUUACAUGAGGAUCACCCAUGUUAGCU | 16.8 nM | 14 nM |  |  | 
13 | UCGUUUUAGUCGGCCGCCACUGGUCUCAUGUUCAACAUGAGGAUCACCCAUGUAUCUUAUUUUAACAGGACCGGGACGUAAUAGA | 50.8 nM | 19.8 nM |  |  | 
14 | AUAUGAUCAUGGGAUACCAGAAAUGGUAUUCCUUUAUUUCUUACAUGAGGAUCACCCAUGUUCCCUUGGCAGCUUAUGAUCAUAU |  |  | 75 nM | 282 nM | 
15 | GGCCUUGCGGGCGCCCGCAAGGCCGCGGAUACCAGCGAGGUCCAUCGCCCUUGGCAGCCGAACAUGAGGAUCACCCAUGUCGGUU |  |  |  |  | apparent Kd (MS2 coat protein [2]; [9]): 11 nM; apparent Kd (MS2 coat protein [2]; [10]): 13.4 nM
16 | GCUGGGUGCGCAAGGACCUGGCGUUGCGAUACCAGCACGGUAACGUGCCCUUGGCAGCGCACAUGAGGAUCACCCAUGUGGUGUU |  |  | 276 nM | 310 nM | 
17 | AUAUGAUCAUGUGAUACCAGAAAUGGUAGUCUUCACUGGAUUACAUGAGGAUCACCCAUGUUCCCUUGGCAGCAUAUGAUCAUAU |  |  | 43.6 nM | 259 nM | 
18 | ACAUGAGGAUCCGAUACCAGCCACAUGAGGAUCACCCAUGUAGUACAUGAGGAUCACCCAGGCCCUUGGCAGCGGACAUGAGGAU |  |  | 178 nM | 1900 nM | 
19 | ACGAUACGACAUGAGGAUCACCCAUGUGAUACCAGCCUGGAAACAGGCCCUUGGCAGCACAAAUACUCCAGAAACGUAUCGAAAA |  |  | 204 nM | 469 nM | 
20 | CUAGGAAACUAGUAAGGGUGGUAUUGAGAUACCAGUACAGAAAUGUACCCUUGGCAGCUCACUGCAACAUGAGGAUCACCCAUGU |  |  | 24.1 nM | 55.9 nM | 
21 | AUUUACAUGGUCAUAUAUAUAUCGUCAGAUACCAGACGAGAUAUUGUCCCUUGGCAGCUGUUACAUGAGGAUCACCCAUGUAAUU |  |  | 85.8 nM | 83.7 nM | 
22 | ACUUCAUGAGGUGAUACCAGCCAAUGACAUGAGGACAUGAGGAUCACCCAUGUUUAUGUAGGCCCUUGGCAGCAUUGUAACAUGA |  |  |  |  | apparent Kd (MS2 coat protein [2]; [9]): 59.4 nM; apparent Kd (MS2 coat protein [2]; [10]): 52.3 nM
23 | AUUUAUUGUCGUGAUACCAGACAUACAUGAGGAUCACCCAUGUUAAGUAACAUUUUUUAGGUCCCUUGGCAGCACUUUUUAAUUA |  |  |  |  | apparent Kd (MS2 coat protein [2]; [9]): 26.1 nM; apparent Kd (MS2 coat protein [2]; [10]): 15.8 nM
24 | AUAAGUAAUGUCUCGUGUAUUAUUACAGAUACCAGACUAUCCUAUGUCCCUUGGCAGCUGGAUUACAUGAGGAUCACCCAUGUUG |  |  | 23.2 nM | 27.5 nM | 
25 | UUAGAUAUGACGGAUACCAGCGUGUUGUAGAACAUGAGGAUCACCCAUGUAGUGAUCGAGCGCCCUUGGCAGCUGGUAUGUUUGG |  |  |  |  | apparent Kd (MS2 coat protein [2]; [9]): 179 nM; apparent Kd (MS2 coat protein [2]; [10]): 482 nM
26 | CGAAUACCAAUUGAUACCAGCAUGUUAACAUGAGGAUCACCCAUGUUAAGGAUAACAUAAUGCCCUUGGCAGCAACGUAAAUUCG |  |  |  |  | apparent Kd (MS2 coat protein [2]; [9]): 22.9 nM; apparent Kd (MS2 coat protein [2]; [10]): 13.5 nM
